Experimental findings from ChEMBL document CHEMBL5034042 (ACS Med Chem Lett, 2022) are described below.

The target in assay [1] is T1, Trace amine-associated receptor 1 (Homo sapiens, UniProt Q96RJ0).
T1 sequence (Q96RJ0 whole entry): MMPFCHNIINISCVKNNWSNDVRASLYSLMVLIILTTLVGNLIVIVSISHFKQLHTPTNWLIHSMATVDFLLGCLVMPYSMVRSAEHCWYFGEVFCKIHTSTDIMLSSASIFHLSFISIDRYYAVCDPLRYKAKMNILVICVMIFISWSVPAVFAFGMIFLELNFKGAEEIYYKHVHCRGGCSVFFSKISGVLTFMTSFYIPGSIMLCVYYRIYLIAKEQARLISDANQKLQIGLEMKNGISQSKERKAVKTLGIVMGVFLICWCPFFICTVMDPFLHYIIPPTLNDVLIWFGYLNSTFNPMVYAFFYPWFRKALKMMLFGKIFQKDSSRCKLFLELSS
The assay can be described thus: Agonist activity at recombinant human TAAR1 expressed in CHO-K1 cells assessed as increase in intracellular cAMP incubated for 30 mins by HTRF analysis. The format is functional, cell-based. The method, boiled down: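 Human TAAR1 agonism was measured in a single study under identical conditions.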

Assay [2] deals with T2, Trace amine-associated receptor 1 (Homo sapiens) (UniProt Q96RJ0).
T2 sequence (whole entry): T1 sequence (Q96RJ0 whole entry)
As to the kind of experiment: Agonist activity at recombinant human TAAR1 expressed in CHO-K1 cells assessed as maximal increase in intracellular cAMP incubated for 30 mins by HTRF analysis relative to control. To be noted: filed as agonist. Format: functional, cell-based. A digest of the protocol: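 Maximal response (Emax) is expressed relative to a p-tyramine control applied to each plate. Values were run in triplicate under identical conditions in a single study and are reported as mean ± SEM (n = 3).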
On the technique in general: Time-resolved FRET reads energy transfer from a long-lived donor to a nearby acceptor.

SMILES strings stand for the structures.

As for `NC[C@@H](O)c1ccc(O)cc1`, in assay [1], the EC50 turned out to be 4110 nM. For the same molecule, the Emax in assay [2] came to 108%.
The matching figures for `NCCc1ccc(O)cc1` [TYRAMINE]: 76 nM and 111%.
The matching figures for `CNCC1OCCc2cscc21` (configuration not stated): 290 nM and 112%.
The matching figures for `CNCC1OCCCc2ccsc21` (racemic): 321 nM and 113%.
Take `NCC[C@@H]1OCCc2ccsc21`: the EC50 in assay [1] amounted to 233 nM. The Emax in assay [2] came out at 105%.
In the same order, the values of `NCCc1ccccc1` [PHENETHYLAMINE] are 15 nM and 111%.
Turning to `NCCc1ccc(O)c(O)c1`, in assay [2], the Emax stood at 97%.
Regarding `NCC(O)c1ccc(O)c(O)c1` (configuration not stated), the EC50 in assay [1] was 12200 nM. Moreover, in assay [2], the Emax turned out to be 99%.
The matching figures for `NCC1OCCCc2ccsc21` (racemic): 65 nM and 111%.
In the same order, the values of `CNC[C@H](O)c1ccc(O)cc1` are 4730 nM and 113%.
For `NCCc1c[nH]c2ccc(O)cc12` [SEROTONIN], the EC50 in assay [1] turned out to be 35100 nM. Moreover, in assay [2], the Emax worked out at 75%.
In the same order, the values of `NC[C@@H]1OCCc2ccsc21` are 3.5 nM and 110%.
In the same order, the values of `COc1cc(CCN)ccc1O` are 308 nM and 101%.
In the same order, the values of `NCCc1cccs1` are 8.3 nM and 113%.
Turning to `CNCCc1ccccc1`, in assay [1], the EC50 was 151 nM. In assay [2], the Emax was 111%.
In the same order, the values of `NCCc1cccc(O)c1` are 339 nM and 109%.
In the same order, the values of `NC[C@H](O)c1ccc(O)cc1` are 1570 nM and 116%.
In the same order, the values of `CNC[C@]1(C)OCCc2ccsc21` are 45700 nM and 95%.
Take `NCCc1ccc(Oc2ccc(O)cc2)c(I)c1`: in assay [1], the EC50 was found to be 225 nM. Further, the Emax in assay [2] is 105%.
Regarding `NCCc1c[nH]c2ccccc12` [TRYPTAMINE], the EC50 in assay [1] is 2210 nM. Further, the Emax in assay [2] stood at 102%.
The matching figures for `c1cc2c(s1)[C@H](CN1CCCC1)OCC2`: 7200 nM and 113%.
The matching figures for `CN(C)C[C@@H]1OCCc2ccsc21`: 203 nM and 112%.
In the same order, the values of `CNC[C@@H]1OCCc2sccc21` are 113 nM and 110%.
With `NCCc1ccsc1`, the EC50 in assay [1] was determined as 25 nM. Also, the Emax in assay [2] was found to be 112%.

One may read the EC50 as the concentration that produces a half-maximal response. A word on the Emax: it is the greatest response seen or fitted, relative to the assay's reference.
